This is an account of results in ChEMBL document CHEMBL1124954, “Atrial natriuretic peptide receptor modulators: effects of disubstituted quinazolines on receptor binding and in vitro biological activity” (J Med Chem, 1990).

For orientation: EC50 means the midpoint of the concentration-response curve. A high value points to a need for much substance.

Assay [1] can be described thus: In vitro binding affinity towards atrionatriuretic peptide receptor (ANP) using [125I]rANP as radioligand in bovine adrenal zonal glomerulosa membranes.
A short description of assay [2]: Percent increase in [125I]rANP binding at 20 uM concentration in bovine zona glomerulosa membranes. It counts as cell membranes.
Assay [3] is filed under the species Rattus norvegicus. Briefly: Concentration for rANP inhibition of aldosterone synthesis was determined in rat adrenal glomerulosa. Type of assay: functional. In outline: (§1)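 Collagenase-dispersed male Sprague-Dawley rat adrenal glomerulosa cells were used at about 30,000 cells/mL in M199 with KCl 3.5 mM and BSA 2 mg/mL. They were incubated 2 h at 37 °C with ACTH 1 nM and rANP 10⁻¹⁰–10⁻⁸ M, plus compound or water vehicle. Aldosterone was measured by RIA. The EC50 came from a four-parameter logistic fit, compared by Student's t test, 10 experiments.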

The species entered for assay [4] is Rattus norvegicus. Kind of assay: ACTH-stimulated aldosterone synthesis was determined in rat adrenal glomerulosa cell suspension (control = 8.5+/-0.9). It counts as functional.
Assay [5] is filed under the species Rattus norvegicus. Briefly: Inhibition of aldosterone synthesis was determined in rat adrenal glomerulosa per 2 hours at 3 uM concentration, in the absence of rANP (control = 1+/-0.1). It counts as functional.
The species entered for assay [6] is Rattus norvegicus. Briefly: Concentration for rANP inhibition of aldosterone synthesis was determined n rat adrenal glomerulosa. It counts as functional. The procedure, abridged: as §1
The species named for assay [7] is Rattus norvegicus. Kind of assay: Inhibition of aldosterone synthesis was determined in rat adrenal glomerulosa per 2 hours at 10 uM concentration, in the absence of rANP (control = 1.8+/-0.5). Type of assay: functional.
The species named for assay [8] is Rattus norvegicus. Kind of assay: Inhibition of ACTH (1 nM)-stimulated aldosterone synthesis was determined in rat adrenal glomerulosa (control = 17.4+/-2.5). Type of assay: functional.
Assay [9] is described as follows: In vitro binding affinity towards atrionatriuretic peptide receptor (ANP) using [125I]rANP as radioligand in bovine adrenal zonal glomerulosa membranes; Not active at 20 uM.
The nature of assay [10]: In vitro binding affinity towards Atrionatriuretic peptide receptor (ANP) using [125I]rANP as radioligand in bovine adrenal zonal glomerulosa membranes.

Active and inactive are the calls of the source. No cut-off for these calls is given here.

Compound `CCN(CC)c1nc(NCCN=C(N)N)c2ccccc2n1` gave an SC50 in [1] of 2.4 µM.

As for `CCN(CC)c1nc(NCC/N=C(\N)NC)c2ccccc2n1`, in [1], the SC50 came to 4.5 µM.

In assay [2], `CC/N=C(/NC#N)NCCNc1nc(N(CC)CC)nc2ccccc12` registered an Increase of 12%.

Compound `CN(CCCNC(=O)c1ccco1)c1nc(N2CCCC2)c2ccccc2n1` had an SC50 in assay [1] of 5.6 µM. `CN(CCCN=C(N)N)c1nc(N2CCCC2)c2ccccc2n1` came in with an SC50 in [1] of 1.5 µM. Turning to `CCN(CC)c1nc(NCCCCN=C(N)N)c2ccccc2n1`, the SC50 in [1] turned out to be 2.2 µM. Regarding `CCN(CC)c1nc(NCC/N=C(/NC)NC#N)c2ccccc2n1`, in [2], the Increase was found to be 25%. Compound `CCN(CC)c1nc(NCCCN=C(N)N)c2ccccc2n1` yielded an SC50 in assay [1] of 1.8 µM. Also, the EC50 in the assay listed under Rattus norvegicus [3] stood at 0.12 nM. Also, the Concentration worked out at 7.7 ng/mL in the assay filed under Rattus norvegicus [4] and 0.9 ng/mL in the assay listed under Rattus norvegicus [5]. In the case of `CCN(CC)c1nc(OC)c2ccccc2n1`, the midpoint of the response in the assay listed under Rattus norvegicus [6], the EC50, lay at 0.18 nM. Also, the Concentration in the assay listed under Rattus norvegicus [7] was determined as 1.4 ng/mL; in the assay listed under Rattus norvegicus [8], 17.8 ng/mL. Further, the SC50 result in assay [9] was “inactive”. Turning to `c1ccc2c(N3CCCC3)nc(N3CCNCC3)nc2c1`, in [1], the SC50 came to 4.2 µM. In turn, `COc1cc2nc(N3CCN(C(=O)c4ccco4)CC3)nc(N)c2cc1OC` displayed an SC50 in assay [10] of 25 µM. With `O=C(c1ccco1)N1CCN(c2nc(N3CCCC3)c3ccccc3n2)CC1`, the SC50 in assay [1] was found to be 7 µM. `CC/N=C(/N)NCCNc1nc(N(CC)CC)nc2ccccc12` came in with an SC50 in assay [1] of 7.4 µM.
